Measurements as given in PMC4650587 (Cell Research, 2014).
Entries after “also recorded” stand apart in the source; their conditions may differ. Read-outs that look alike come from different tables or passages of the source. Blank lines part the entries; values can stand above or below the molecule they belong to.

Key:
[1] = molecular target: CBM-KD interaction of AMPK; test: AlphaScreen interaction between isolated biotin-CBM and His6-KD in trans; assay type: binding, human
How it was run: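 Biotin-CBM (β2[75-163] avitag, biotinylated in vivo) was split in two. One half was phosphorylated in trans by CaMKKβ-phosphorylated His6-KD (CBM:KD 50:1, 4 h, RT), then freed of KD by Ni column and size exclusion. 100 nM biotin-CBM on streptavidin donor beads was paired with 100 nM His6-KD on Ni acceptor beads. Buffer: 50 mM MOPS pH 7.4, 50 mM NaF, 50 mM CHAPS, 0.1 mg/ml BSA.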

[2] = molecular target: holo-AMPK; test: AlphaScreen CBM-KD interaction in holo-AMPK; assay type: binding, human; conditions: glycogen 0.5 mg/ml, cyclodextrin 2 mM
[3] = test system: rat liver AMPK; conditions: cited from earlier work
[4] = test system: recombinant, E. coli-expressed AMPK; conditions: cited from earlier work
[5] = test system: AMPK; conditions: cited from earlier work
[6] = molecular target: human α1β2γ1 AMPK (Homo sapiens, UniProt P54619); assay type: biochemical
human α1β2γ1 AMPK (Homo sapiens, UniProt P54619), sequence (P54619 24-327, one chain of several): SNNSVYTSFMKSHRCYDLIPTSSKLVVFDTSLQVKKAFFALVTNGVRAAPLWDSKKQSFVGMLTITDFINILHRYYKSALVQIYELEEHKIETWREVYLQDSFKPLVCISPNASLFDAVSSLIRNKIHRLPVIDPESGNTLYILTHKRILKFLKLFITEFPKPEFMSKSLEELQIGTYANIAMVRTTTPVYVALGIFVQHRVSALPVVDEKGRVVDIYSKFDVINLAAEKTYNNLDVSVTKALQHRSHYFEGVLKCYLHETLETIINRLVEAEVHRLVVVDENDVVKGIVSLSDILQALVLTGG
human α1β2γ1 AMPK (Homo sapiens, UniProt P54619), sequence (Q13131 20-559 partner, one chain of several): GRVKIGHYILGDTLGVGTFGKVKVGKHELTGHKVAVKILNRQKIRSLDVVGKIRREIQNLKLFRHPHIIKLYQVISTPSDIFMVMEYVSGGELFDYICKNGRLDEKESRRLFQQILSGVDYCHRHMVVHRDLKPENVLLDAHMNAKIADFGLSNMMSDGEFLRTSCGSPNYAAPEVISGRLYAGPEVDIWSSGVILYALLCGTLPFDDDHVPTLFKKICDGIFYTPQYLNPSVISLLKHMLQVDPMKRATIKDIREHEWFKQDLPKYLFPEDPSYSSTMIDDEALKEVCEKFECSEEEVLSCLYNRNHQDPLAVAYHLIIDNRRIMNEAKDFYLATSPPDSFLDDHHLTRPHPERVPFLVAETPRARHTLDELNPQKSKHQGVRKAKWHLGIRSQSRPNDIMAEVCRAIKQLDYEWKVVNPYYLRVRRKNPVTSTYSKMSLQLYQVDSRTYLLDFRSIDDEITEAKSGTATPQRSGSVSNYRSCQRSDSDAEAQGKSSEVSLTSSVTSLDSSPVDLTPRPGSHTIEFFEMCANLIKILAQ

[7] = test system: AID-αRIM / core AMPK(α1[395-550]-β2[187-272]-γ1); test: AlphaScreen interaction between biotinylated core AMPK and His6GST-AID-αRIM; assay type: binding, human; conditions: wild-type AID-αRIM; AMP 0.2 mM, ATP 1 mM
How it was run: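 Two-protein AlphaScreen pairing 100 nM His6-tagged protein on nickel acceptor beads with 100 nM biotin-tagged protein on streptavidin donor beads. Biotinylated core AMPK (α1[395-550]-β2[187-272]-γ1) was an avitag fusion biotinylated in E. coli by co-expressed BirA with 40 μM biotin. Reactions ran in 50 mM MOPS pH 7.4, 50 mM NaF, 50 mM CHAPS, 0.1 mg/ml BSA, 0.2 mM AMP, 1 mM ATP.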

[8] = test system: human α1β2γ1 AMPK; test: Radioactive kinase assay; assay type: biochemical; conditions: phosphorylated AMPK; 1 mg/ml glycogen
[9] = molecular target: T1, AMPK γ1(24-327), γ-subunit of the crystallised holo-AMPK (human, UniProt P54619 24-327); test: crystal structure
T1 sequence (P54619 24-327): as the sequence (P54619 24-327, one chain of several) above

[10] = molecular target: T1, AMPK γ1(24-327), γ-subunit of the …; test: crystal structure; remark: listed apart in the source

Molecule: Cc1ccc(Oc2nc3cc(-c4ccc5c(ccn5C)c4)c(Cl)cc3[nH]2)cc1C(=O)O [compound 991]
effect on kinase activity [5]: increase kinase activity

Molecule: N#Cc1c(O)c2c(-c3ccc(-c4ccccc4O)cc3)csc2[nH]c1=O [A769662]
effect on kinase activity [5]: increase kinase activity

Molecule: Nc1ncnc2c1ncn2[C@@H]1O[C@H](COP(=O)(O)O)[C@@H](O)[C@H]1O [AMP]
change of luminescence signal, α-γ tagged AMPK ([6]; 2 μM AMP): doubled the luminescence signal | effect on AID-αRIM / core AMPK interaction signal [7]: increased

B2: non-phosphorylated AMPK β2(76-272), β-subunit of the crystallised non-phosphorylated holo-AMPK (domain or fragment)
chain: ARPTVIRWSEGGKEVFISGSFNNWSTKIPLIKSHNDFVAILDLPEGEHQYKFFVDGQWVHDPSEPVVTSQLGTINNLIHVKKSDFEVFDALKLDSMESSETSCRDLSSSPPGPYGQEMYAFRSEERFKSPPILPPHLLQVILNKDTNISCDPALLPEPNHVMLNHLYALSIKDSVMVLSATHRYKKKYVTTLLYKPI
binding result [10]: binds

Now from value to molecule, other results behind:

effect on AlphaScreen signal of holo-AMPK (CBM-KD) ([2]; phosphorylated AMPK): smaller decrease
Molecule: OC[C@H]1O[C@@H]2O[C@H]3[C@H](O)[C@@H](O)[C@@H](O[C@H]4[C@H](O)[C@@H](O)[C@@H](O[C@H]5[C@H](O)[C@@H](O)[C@@H](O[C@H]6[C@H](O)[C@@H](O)[C@@H](O[C@H]7[C@H](O)[C@@H](O)[C@@H](O[C@H]8[C@H](O)[C@@H](O)[C@@H](O[C@H]1[C@H](O)[C@H]2O)O[C@@H]8CO)O[C@@H]7CO)O[C@@H]6CO)O[C@@H]5CO)O[C@@H]4CO)O[C@@H]3CO [cyclodextrin, β-cyclodextrin hydrate]
effect on CBM-KD interaction signal ([1]; non-phosphorylated CBM, cyclodextrin 2 mM): greatly reduced the interaction; also recorded: strongly reduced the interaction | effect on CBM-KD interaction signal ([1]; phosphorylated CBM, cyclodextrin 2 mM): mildly; also recorded: only weakly reduced the interaction | effect on activity of immunoprecipitated native rat liver AMPK [3]: more substantially inhibit | effect on catalytic activity of recombinant AMPK [4]: mildly inhibit

change of luminescence signal, α-γ tagged AMPK ([6]; 1 mM ATP): decreased the signal by a factor of two
Molecule: Nc1ncnc2c1ncn2[C@@H]1O[C@H](COP(=O)(O)OP(=O)(O)OP(=O)(O)O)[C@@H](O)[C@H]1O [ATP]
effect on AID-αRIM / core AMPK interaction signal [7]: decreased

effect on CBM-KD interaction signal ([1]; phosphorylated and non-phosphorylated CBM, glycogen 0.5 mg/ml): almost abolished this interaction | effect on AlphaScreen signal of holo-AMPK (CBM-KD) ([2]; non-phosphorylated AMPK): significant (P < 0.01) signal decrease | effect on AlphaScreen signal of holo-AMPK (CBM-KD) ([2]; phosphorylated AMPK): smaller decrease | effect on AMPK catalytic activity [8]: failed to detect an effect
Molecule: glycogen
effect on activity of immunoprecipitated native rat liver AMPK [3]: more substantially inhibit | effect on activity of purified rat liver AMPK ([3]; purified rat liver AMPK): did not detect an effect | effect on catalytic activity of recombinant AMPK [4]: mildly inhibit

binding result [9]: binds
B1: phosphorylated AMPK β2(76-272), β-subunit of the crystallised phosphorylated holo-AMPK (domain or fragment)
chain: ARPTVIRWSEGGKEVFISGSFNNWSTKIPLIKSHNDFVAILDLPEGEHQYKFFVDGQWVHDPSEPVVTSQLGTINNLIHVKKSDFEVFDALKLDSMESSETSCRDLSSSPPGPYGQEMYAFRSEERFKSPPILPPHLLQVILNKDTNISCDPALLPEPNHVMLNHLYALSIKDSVMVLSATHRYKKKYVTTLLYKPI
modifications: phosphoserine at 108 (autophosphorylated)
